Publication PMC5483893 (Journal of Medicinal Chemistry, 2017)

Test system: total α-tubulin in QBI-293 cells
Assay: Total α-tubulin ELISA
Assay type: cell-based
Details: at doses typically required to induce an elevation in AcTub
Outline: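 QBI-293 cells were plated at 6 × 10⁵ cells/well, grown overnight at 37 °C and 5% CO₂, then given fresh medium with vehicle (DMSO) or 1 and 10 μM test compound for 4 h. Lysis was in RIPA with protease inhibitors, 1 mM PMSF and 1 μM TSA, followed by 100000g for 30 min at 4 °C. Supernatant was BCA-normalized and α-tubulin measured by ELISA as fold-change versus vehicle. Samples were run at least in triplicate; significance was by two-tailed unpaired t test.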

Q: How did the “effect on total α-tubulin levels” value turn out when `Cc1ccc(F)c(-c2cnc(Cl)n2-c2ccc(Cl)cc2)c1F` [Compound 63, 2-Chloro-1-(4-chlorophenyl)-5-(2,6-difluoro-3-methylphenyl)-1H-imidazole] was run?
A: cause a significant reduction in total α-tubulin levels

Q: With `Cc1nc(Cl)c(-c2c(F)cccc2F)n1-c1ccc(Cl)cc1` [Compound 85, 4-Chloro-1-(4-chlorophenyl)-5-(2,6-difluorophenyl)-2-methyl-1H-imidazole] as the molecule, how does the “effect on total α-tubulin levels” value read?
A: cause a significant reduction in total α-tubulin levels

Q: How did the “effect on total α-tubulin levels” value turn out when `Cc1nc(Cl)c(-c2c(F)ccc(Cl)c2F)n1-c1ccc(Cl)cc1` [Compound 65, 4-Chloro-5-(3-chloro-2,6-difluorophenyl)-1-(4-chlorophenyl)-2-methyl-1H-imidazole] was run?
A: cause a significant reduction in total α-tubulin levels

Q: `COc1cc(F)c(-c2c(Cl)nc(C)n2-c2ccc(Cl)cc2)c(F)c1` [Compound 2, 4-Chloro-1-(4-chlorophenyl)-5-(2,6-difluoro-4-methoxyphenyl)-2-methyl-1H-imidazole] was tested. Which “effect on total α-tubulin levels” value did it give?
A: cause a significant reduction in total α-tubulin levels

Q: How did the “effect on total α-tubulin levels” value turn out when `Cc1ncc(-c2c(F)ccc(F)c2F)n1-c1ccc(Cl)cc1` [Compound 34, 1-(4-Chlorophenyl)-2-methyl-5-(2,3,6-trifluorophenyl)-1H-imidazole] was run?
A: cause a significant reduction in total α-tubulin levels

Q: With `COc1cc(F)c(-c2c(Cl)nc(Cl)n2-c2ccc(Cl)cc2)c(F)c1` [Compound 58, 2,4-Dichloro-1-(4-chlorophenyl)-5-(2,6-difluoro-4-methoxyphenyl)-1H-imidazole] as the molecule, how does the “effect on total α-tubulin levels” value read?
A: cause a significant reduction in total α-tubulin levels

Q: With `Fc1cc(F)c(-c2c(Cl)ncn2-c2ccc(Cl)nc2)c(F)c1` [Compound 73, 2-Chloro-5-(4-chloro-5-(2,4,6-trifluorophenyl)-1H-imidazol-1-yl)pyridine] as the molecule, how does the “effect on total α-tubulin levels” value read?
A: cause a significant reduction in total α-tubulin levels

Q: For `Fc1ccc(Cl)c(F)c1-c1cnc(Cl)n1-c1ccc(Cl)cc1` [Compound 66, 2-Chloro-5-(3-chloro-2,6-difluorophenyl)-1-(4-chlorophenyl)-1H-imidazole], which “effect on total α-tubulin levels” value is on record?
A: cause a significant reduction in total α-tubulin levels

Q: How did the “effect on total α-tubulin levels” value turn out when `Cc1ccc(F)c(-c2c(Cl)ncn2-c2ccc(Cl)cc2)c1F` [Compound 62, 4-Chloro-1-(4-chlorophenyl)-5-(2,6-difluoro-3-methylphenyl)-1H-imidazole] was run?
A: cause a significant reduction in total α-tubulin levels

Q: How did the “effect on total α-tubulin levels” value turn out when `Cc1nc(Cl)n(-c2ccc(Cl)cc2)c1-c1c(F)ccc(Cl)c1F` [Compound 30, 2-Chloro-5-(3-chloro-2,6-difluorophenyl)-1-(4-chlorophenyl)-4-methyl-1H-imidazole] was run?
A: cause a significant reduction in total α-tubulin levels

Test system: acetylated α-tubulin (AcTub) in QBI-293 cells
Assay: Acetyl-tubulin assay
Assay type: cell-based
Details: 1 or 10 μM
Outline: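 QBI-293 cells kept at 37 °C, 5% CO₂, trypsinised and plated at 6 × 10⁵ cells/well, then exposed overnight-later to vehicle (DMSO) or test compound for 4 h. Lysis in RIPA with protease inhibitors, 1 mM PMSF and 1 μM TSA; 100000g spin, 30 min, 4 °C. BCA protein, then AcTub ELISA. Fold-change versus vehicle, at least triplicate, two-tailed unpaired t test.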

Q: How did the “elevation in AcTub without decrease of α-tubulin” value turn out when `Cc1nc(Cl)n(-c2ccc(Cl)cc2)c1-c1c(F)ccc(F)c1F` [Compound 36, 2-Chloro-1-(4-chlorophenyl)-4-methyl-5-(2,3,6-trifluorophenyl)-1H-imidazole] was run?
A: produce an elevation in AcTub at 1 or 10 μM without decreasing α-tubulin level

Q: For `Cc1ncn(-c2ccc(Cl)cc2)c1-c1c(F)ccc(F)c1F` [Compound 35, 1-(4-Chlorophenyl)-4-methyl-5-(2,3,6-trifluorophenyl)-1H-imidazole], which “elevation in AcTub without decrease of α-tubulin” value is on record?
A: produce an elevation in AcTub at 1 or 10 μM without decreasing α-tubulin level

Q: With `Fc1cc(-n2c(-c3c(F)ccc(F)c3F)cnc2Cl)ccc1Cl` [Compound 72, 2-Chloro-1-(4-chloro-3-fluorophenyl)-5-(2,3,6-trifluorophenyl)-1H-imidazole] as the molecule, how does the “elevation in AcTub without decrease of α-tubulin” value read?
A: produce an elevation in AcTub at 1 or 10 μM without decreasing α-tubulin level

Q: With `Fc1ccc(Cl)c(F)c1-c1c(Cl)ncn1-c1ccc(Cl)cc1` [Compound 64, 4-Chloro-5-(3-chloro-2,6-difluorophenyl)-1-(4-chlorophenyl)-1H-imidazole] as the molecule, how does the “elevation in AcTub without decrease of α-tubulin” value read?
A: produce an elevation in AcTub at 1 or 10 μM without decreasing α-tubulin level

Q: `COc1ccc(-n2c(-c3c(F)cc(F)cc3F)cnc2Cl)cc1` [Compound 60, 2-Chloro-1-(4-methoxyphenyl)-5-(2,4,6-trifluorophenyl)-1H-imidazole] was tested. Which “elevation in AcTub without decrease of α-tubulin” value did it give?
A: produce an elevation in AcTub at 1 or 10 μM without decreasing α-tubulin level

Q: For `Fc1cc(Cl)ccc1-n1cnc(Cl)c1-c1c(F)cccc1F` [Compound 78, 4-Chloro-1-(4-chloro-2-fluorophenyl)-5-(2,6-difluorophenyl)-1H-imidazole], which “elevation in AcTub without decrease of α-tubulin” value is on record?
A: produce an elevation in AcTub at 1 or 10 μM without decreasing α-tubulin level

Q: `COc1ccc(-n2cnc(Cl)c2-c2c(F)cc(F)cc2F)cc1` [Compound 59, 4-Chloro-1-(4-methoxyphenyl)-5-(2,4,6-trifluorophenyl)-1H-imidazole] was tested. Which “elevation in AcTub without decrease of α-tubulin” value did it give?
A: produce an elevation in AcTub at 1 or 10 μM without decreasing α-tubulin level

Q: `Fc1cccc(F)c1-c1c(Cl)ncn1-c1ccccc1Cl` [Compound 102, 4-Chloro-1-(2-chlorophenyl)-5-(2,6-difluorophenyl)-1H-imidazole] was tested. Which “elevation in AcTub without decrease of α-tubulin” value did it give?
A: produce an elevation in AcTub at 1 or 10 μM without decreasing α-tubulin level

Q: Which “elevation in AcTub without decrease of α-tubulin” value does the source give for `Cc1nc(Cl)c(-c2c(F)cc(F)cc2F)n1-c1ccc(Cl)nc1` [Compound 74, 2-Chloro-5-(4-chloro-2-methyl-5-(2,4,6-trifluorophenyl)-1H-imidazol-1-yl)pyridine] here?
A: produce an elevation in AcTub at 1 or 10 μM without decreasing α-tubulin level

Q: `Fc1cc(F)c(-c2c(Cl)ncn2-c2ccc(Cl)cc2)c(F)c1` [Compound 54, 4-Chloro-1-(4-chlorophenyl)-5-(2,4,6-trifluorophenyl)-1H-imidazole] was tested. Which “elevation in AcTub without decrease of α-tubulin” value did it give?
A: produce an elevation in AcTub at 1 or 10 μM without decreasing α-tubulin level

Q: With `Cc1nc(C)n(-c2ccc(Cl)cc2)c1-c1c(F)ccc(Cl)c1F` [Compound 31, 5-(3-Chloro-2,6-difluorophenyl)-1-(4-chlorophenyl)-2,4-dimethyl-1H-imidazole] as the molecule, how does the “elevation in AcTub without decrease of α-tubulin” value read?
A: produce an elevation in AcTub at 1 or 10 μM without decreasing α-tubulin level

Q: `Cc1ncn(-c2ccc(Cl)cc2)c1-c1c(F)ccc(Cl)c1F` [Compound 29, 5-(3-Chloro-2,6-difluorophenyl)-1-(4-chlorophenyl)-4-methyl-1H-imidazole] was tested. Which “elevation in AcTub without decrease of α-tubulin” value did it give?
A: produce an elevation in AcTub at 1 or 10 μM without decreasing α-tubulin level

Same assay, conditions: QBI-293 cells, 1 and 10 μM

Q: For `COc1ccc(F)c(-c2cncn2-c2ccc(Cl)cc2)c1F` [Compound 49, 1-(4-Chlorophenyl)-5-(2,6-difluoro-3-methoxyphenyl)-1H-imidazole], which “MT activity (AcTub increase), inactive compounds” value (shortened to “MT activity (AcTub increase)”) is on record?
A: do not cause a detectable increase in AcTub

Q: For `Fc1ccc(-c2c(Cl)ncn2-c2ccc(Cl)cc2)cc1` [Compound 76, 4-Chloro-1-(4-chlorophenyl)-5-(4-fluorophenyl)-1H-imidazole], which “MT activity (AcTub increase)” value is on record?
A: essentially devoid of MT activity

Q: For `Clc1ccc(-n2cncc2-c2ccccc2)cc1` [Compound 50, 1-(4-Chlorophenyl)-5-phenyl-1H-imidazole], which “MT activity (AcTub increase)” value is on record?
A: essentially devoid of MT activity

Q: Which “MT activity (AcTub increase)” value does the source give for `Fc1cc(F)c(-c2cncn2-c2ccc(Cl)cc2)c(F)c1` [Compound 25, 1-(4-Chlorophenyl)-5-(2,4,6-trifluorophenyl)-1H-imidazole] here?
A: do not cause a detectable increase in AcTub

Q: `Fc1cccc(F)c1-c1cncn1-c1ccc(OC(F)(F)F)cc1` [Compound 42, 5-(2,6-Difluorophenyl)-1-(4-(trifluoromethoxy)phenyl)-1H-imidazole] was tested. Which “MT activity (AcTub increase)” value did it give?
A: do not cause a detectable increase in AcTub

Q: For `COc1ccc(-n2cncc2-c2c(F)cc(F)cc2F)cc1` [Compound 26, 1-(4-Methoxyphenyl)-5-(2,4,6-trifluorophenyl)-1H-imidazole], which “MT activity (AcTub increase)” value is on record?
A: do not cause a detectable increase in AcTub

Q: With `Fc1cccc(F)c1-c1cncn1-c1ccc(Cl)cc1` [Compound 43, 1-(4-Chlorophenyl)-5-(2,6-difluorophenyl)-1H-imidazole] as the molecule, how does the “MT activity (AcTub increase)” value read?
A: do not cause a detectable increase in AcTub

Q: With `Fc1ccc(-c2cnc(Cl)n2-c2ccc(Cl)cc2)cc1` [Compound 75, 2-Chloro-1-(4-chlorophenyl)-5-(4-fluorophenyl)-1H-imidazole] as the molecule, how does the “MT activity (AcTub increase)” value read?
A: essentially devoid of MT activity

Q: Which “MT activity (AcTub increase)” value does the source give for `Fc1cccc(F)c1-c1cncn1-c1ccccc1Cl` [Compound 53, 1-(2-Chlorophenyl)-5-(2,6-difluorophenyl)-1H-imidazole] here?
A: do not cause a detectable increase in AcTub

Q: `Fc1ccc(F)c(-c2c(Cl)ncn2-c2ccc(Cl)cc2)c1` [Compound 80, 4-Chloro-1-(4-chlorophenyl)-5-(2,5-difluorophenyl)-1H-imidazole] was tested. Which “MT activity (AcTub increase)” value did it give?
A: inactive

Q: With `Fc1cccc(F)c1-c1cncn1-c1ccccc1` [Compound 52, 5-(2,6-Difluorophenyl)-1-phenyl-1H-imidazole] as the molecule, how does the “MT activity (AcTub increase)” value read?
A: do not cause a detectable increase in AcTub

Q: `Cc1cc(F)c(-c2cncn2-c2ccc(Cl)cc2)c(F)c1` [Compound 48, 1-(4-Chlorophenyl)-5-(2,6-difluoro-4-methylphenyl)-1H-imidazole] was tested. Which “MT activity (AcTub increase)” value did it give?
A: do not cause a detectable increase in AcTub

Same assay, conditions: comparison of 1 and 10 μM

Q: `COc1cc(F)c(-c2c(Cl)nc(C)n2-c2ccc(Cl)cc2)c(F)c1` [Compound 2, 4-Chloro-1-(4-chlorophenyl)-5-(2,6-difluoro-4-methoxyphenyl)-2-methyl-1H-imidazole] was tested. Which “shape of concentration–response in the AcTub assay” value did it give?
A: bell-shaped concentration–response relationship

Q: `COc1cc(F)c(-c2c(Cl)nc(Cl)n2-c2ccc(Cl)cc2)c(F)c1` [Compound 58, 2,4-Dichloro-1-(4-chlorophenyl)-5-(2,6-difluoro-4-methoxyphenyl)-1H-imidazole] was tested. Which “shape of concentration–response in the AcTub assay” value did it give?
A: bell-shaped concentration–response relationship
